Measured values published in ChEMBL document CHEMBL3745635, “Cytotoxic Orbitide from the Latex of Croton urucurana” (J Nat Prod, 2015).
≈ marks a conversion by molar mass, not a printed value. Residues, ends and D or L forms follow the SMILES beside them.

How the values were obtained:
[1] = tested on: 786-0; experiment: Cytotoxicity against human 786-0 cells assessed as growth inhibition after 48 hrs by sulforhodamine B assay; format: functional; details: 786-0, 48 h
Method in brief: (§1)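 Cells seeded at 7.5 × 10^3 per well. Samples were dissolved in DMSO, aliquoted and stored at −20 °C. GI50 values are means of three independent experiments, each run in triplicate. Doxorubicin served as positive control.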

[2] = tested on: HT-29; experiment: Cytotoxicity against human HT-29 cells assessed as growth inhibition after 48 hrs by sulforhodamine B assay; format: functional; details: HT-29, 48 h; method in brief: as §1
[3] = tested on: MCF7; experiment: Cytotoxicity against human MCF7 cells assessed as growth inhibition after 48 hrs by sulforhodamine B assay; format: functional; details: MCF7, 48 h; method in brief: as §1
[4] = Cytotoxicity against human NCI-ADR-RES cells assessed as growth inhibition after 48 hrs by sulforhodamine B assay; format: functional; method in brief: as §1
[5] = tested on: HepG2; experiment: Cytotoxicity against human HepG2 cells assessed as growth inhibition after 48 hrs by sulforhodamine B assay; format: functional; details: HepG2, 48 h; method in brief: as §1
[6] = Cytotoxicity against human PC3 cells assessed as growth inhibition after 48 hrs by sulforhodamine B assay; format: functional; details: PC-3, 48 h; method in brief: as §1
[7] = Cytotoxicity against mouse NIH/3T3 cells assessed as growth inhibition after 48 hrs by sulforhodamine B assay; format: cell-based, NIH3T3; method in brief: as §1

Compound	GI50 [1]	GI50 [2]	GI50 [3]	GI50 [4]	GI50 [5]	GI50 [6]	GI50 at 48 h [7]
CC(C)C[C@@H]1NC(=O)[C@H](CO)NC(=O)CNC(=O)[C@H](CC(C)C)NC(=O)[C@H](CC(N)=O)NC(=O)CNC(=O)[C@H](Cc2ccccc2)NC(=O)[C@H](C)NC(=O)CNC1=O (cyclo(AFGNLGSLG))	18.7 µg/mL (≈ 22.9 µM)	37.3 µg/mL (≈ 45.6 µM)	35.5 µg/mL (≈ 43.4 µM)	4.8 µM	41.3 µg/mL (≈ 50.6 µM)	29.8 µg/mL (≈ 36.5 µM)	> 306 µM
COc1cccc2c1C(=O)c1c(O)c3c(c(O)c1C2=O)C[C@@](O)(C(=O)CO)C[C@@H]3O[C@H]1C[C@H](N)[C@H](O)[C@H](C)O1 [DOXORUBICIN]	0.15 µg/mL (≈ 0.276 µM)	0.85 µg/mL (≈ 1.56 µM)	0.07 µg/mL (≈ 0.129 µM)	5.1 µM	0.25 µg/mL (≈ 0.46 µM)	0.22 µg/mL (≈ 0.405 µM)	4 µM
